ChEMBL document CHEMBL1125740, “Heterocyclic quinones. 17. A new in vivo active antineoplastic drug: 6,7-bis(1-aziridinyl)-4-[[3-(N,N-dimethylamino)propyl]amino]-5,8- quinazolinedione” (J Med Chem, 1991)
“And” between values parts separate entries of the source, which are not always exact repeats. Equal entries are not always repeated.

Columns and labels:
L1210 = assay: Inhibitory activity against L1210 cell growth; format: functional, cell-based; details: Mus musculus
Outline: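 L1210 cells were grown in RPMI 1640 with 2 mM glutamine and 20% heat-inactivated horse serum at 37 °C under 5% CO2. Drug was added in DMSO (0.5% final) to exponential cells seeded at 0.8×10^5 cells/mL. Coulter counts were done in triplicate at 48 h. IC50 was taken from a regression of probit % growth inhibition against log dose, from one experiment.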

P388 [1] = assay: (§1) Compound was evaluated in vivo for antitumor activity after intraperitoneal administration against P388/L-PAM(14) for change in body weight at an optimal dose of 5 mg/kg/injection; format: functional, Mus musculus
P388 [2] = assay: Compound was evaluated in vivo for antitumor activity after intraperitoneal administration against P388/L-PAM(12) for % increase in life span at an optimal dose of 1 mg/kg/injection; format: functional; details: Mus musculus, P388, ip
P388 [3] = assay: Compound was evaluated in vivo for antitumor activity after intraperitoneal administration against P388 (1303) for mortality range at an optimal dose of 5 mg/kg/injection; format: functional, Mus musculus
P388 [4] = assay: Compound was evaluated in vivo for antitumor activity after intraperitoneal administration against P388 (1303) for tumor free survivors at an optimal dose of 5 mg/kg/injection; format: functional, Mus musculus
P388 [5] = assay: (§2) Compound was evaluated in vivo for antitumor activity after intraperitoneal administration against P388/L-PAM(14) for % increase in life span at an optimal dose of 5 mg/kg/injection; format: functional; details: Mus musculus, P388, ip
P388 [6] = assay: Compound was evaluated in vivo for antitumor activity after intraperitoneal administration against P388/L-PAM(12) for total dose at an optimal dose of 5 mg/kg/injection; format: functional, Mus musculus
P388 [7] = assay: Compound was evaluated in vivo for antitumor activity after intraperitoneal administration against P388/L-PAM(12) for tumor free survivors at an optimal dose of 1 mg/kg/injection; format: functional, Mus musculus
P388 [8] = assay: Compound was evaluated in vivo for antitumor activity after intraperitoneal administration against P388 (1303) for change in body weight at an optimal dose of 5 mg/kg/injection; format: functional, Mus musculus
P388 [9] = assay: (§3) Compound was evaluated in vivo for antitumor activity after intraperitoneal administration against P388/L-PAM(14) for tumor free survivors at an optimal dose of 5 mg/kg/injection; format: functional, Mus musculus
P388 [10] = assay: Compound was evaluated in vivo for antitumor activity after intraperitoneal administration against P388 (1303) for total dose at an optimal dose of 5 mg/kg/injection; format: functional, Mus musculus
P388 [11] = assay: Compound was evaluated in vivo for antitumor activity after intraperitoneal administration against P388/L-PAM(14) for total dose at an optimal dose of 5 mg/kg/injection; format: functional, Mus musculus
P388 [12] = assay: Compound was evaluated in vivo for antitumor activity after intraperitoneal administration against P388/L-PAM(12 for mortality range at an optimal dose of 5 mg/kg/injection; format: functional, Mus musculus
P388 [13] = assay: Compound was evaluated in vivo for antitumor activity after intraperitoneal administration against P388/L-PAM(14) for median day of death at an optimal dose of 5 mg/kg/injection; format: functional, Mus musculus
P388 [14] = assay: Compound was evaluated in vivo for antitumor activity after intraperitoneal administration against P388 (1303) for median day of death at an optimal dose of 5 mg/kg/injection; format: functional, Mus musculus
P388 [15] = assay: (§4) Compound was evaluated in vivo for antitumor activity after intraperitoneal administration against P388/L-PAM(14) for mortality range at an optimal dose of 5 mg/kg/injection; format: functional, Mus musculus
P388 [16] = assay: as §1; format: functional, Mus musculus; remark: listed apart in the source
P388 [17] = assay: as §4; format: functional, Mus musculus; remark: listed apart in the source
P388 [18] = assay: Compound was evaluated in vivo for antitumor activity after intraperitoneal administration against P388 (1303) for % increase in life span at an optimal dose of 5 mg/kg/injection; format: functional; details: Mus musculus, P388, ip
P388 [19] = assay: Compound was evaluated in vivo for antitumor activity after intraperitoneal administration against P388/L-PAM(12 for median day of death at an optimal dose of 1 mg/kg/injection; format: functional, Mus musculus
P388 [20] = assay: as §3; format: functional, Mus musculus; remark: listed apart in the source
P388 [21] = assay: as §2; format: functional; details: Mus musculus, P388, ip; remark: listed apart in the source
P388 [22] = assay: Compound was evaluated in vivo for antitumor activity after intraperitoneal administration against P388 (1313) for total dose at an optimal dose of 5 mg/kg/injection; format: functional, Mus musculus
P388 [23] = assay: Compound was evaluated in vivo for antitumor activity after intraperitoneal administration against P388/L-PAM(12 for change in body weight at an optimal dose of 1 mg/kg/injection; format: functional, Mus musculus
P388 [24] = assay: (§5) Compound was evaluated in vivo for antitumor activity after intraperitoneal administration against P388 (1303) for change in body weight at an optimal dose of 1 mg/kg/injection; format: functional, Mus musculus
P388 [25] = assay: (§6) Compound was evaluated in vivo for antitumor activity after intraperitoneal administration against P388 (1303) for median day of death at an optimal dose of 1 mg/kg/injection; format: functional, Mus musculus
P388 [26] = assay: (§7) Compound was evaluated in vivo for antitumor activity after intraperitoneal administration against P388 (1303) for tumor free survivors at an optimal dose of 1 mg/kg/injection; format: functional, Mus musculus
P388 [27] = assay: Compound was evaluated in vivo for antitumor activity after intraperitoneal administration against P388 (1303) for total dose at an optimal dose of 1 mg/kg/injection; format: functional, Mus musculus
P388 [28] = assay: Compound was evaluated in vivo for antitumor activity after intraperitoneal administration against P388/L-PAM for total dose at an optimal dose of 1 mg/kg/injection; format: functional, Mus musculus
P388 [29] = assay: (§8) Compound was evaluated in vivo for antitumor activity after intraperitoneal administration against P388 (1303) for % increase in life span at an optimal dose of 1 mg/kg/injection; format: functional; details: Mus musculus, P388, ip
P388 [30] = assay: (§9) Compound was evaluated in vivo for antitumor activity after intraperitoneal administration against P388 (1303) for mortality range at an optimal dose of 1 mg/kg/injection; format: functional, Mus musculus
P388 [31] = assay: as §5; format: functional, Mus musculus; remark: listed apart in the source
P388 [32] = assay: as §8; format: functional; details: Mus musculus, P388, ip; remark: listed apart in the source
P388 [33] = assay: as §6; format: functional, Mus musculus; remark: listed apart in the source
P388 [34] = assay: as §7; format: functional, Mus musculus; remark: listed apart in the source
P388 [35] = assay: as §9; format: functional, Mus musculus; remark: listed apart in the source
Mus musculus [36] = assay: Compound was evaluated in vivo for antitumor activity against colon adenocarcinoma after injecting the compound intraperitoneally for total dose.; format: functional
Mus musculus [37] = assay: Compound was evaluated in vivo for antitumor activity against colon adenocarcinoma after injecting the compound intraperitoneally for toxicity related death.; format: functional
Mus musculus [38] = assay: Compound was evaluated in vivo for antitumor activity against colon adenocarcinoma after injecting the compound intraperitoneally for percent T/C; format: functional
Mus musculus [39] = assay: Compound was evaluated in vivo for antitumor activity against colon adenocarcinoma after injecting the compound intraperitoneally for median tumor burden; format: functional
Mus musculus [40] = assay: Compound was evaluated in vivo for antitumor activity against colon adenocarcinoma after injecting the compound intraperitoneally for optimal dose; format: functional

## COC1=CC(=O)c2ncnc(NCCCn3cnc4c(N)ncnc43)c2C1=O
L1210
  IC50: > 10 µg/mL and > 24.6 µM

## COc1cccc2c1C(=O)c1c(O)c3c(c(O)c1C2=O)C[C@@](O)(C(=O)CO)C[C@@H]3O[C@H]1C[C@H](N)[C@H](O)[C@H](C)O1 [DOXORUBICIN]
L1210
  IC50: 0.028 µg/mL and 48 nM

## CCN(CC)CCCNc1ncnc2c1C(=O)C(OC)=CC2=O
L1210
  IC50: 0.393 µg/mL and 1.24 µM

## CCCC(=O)OCCNc1ncnc2c1C(=O)C(OC)=CC2=O
L1210
  IC50: 0.85 µg/mL and 2.66 µM

## COC(=O)CNc1ncnc2c1C(=O)C(OC)=CC2=O
L1210
  IC50: 1.2 µg/mL and 4.26 µM

## COC1=CC(=O)c2ncnc(NCCO)c2C1=O
L1210
  IC50: 1.78 µg/mL and 7.13 µM

## O=C1C(N2CC2)=C(N2CC2)C(=O)c2ncncc21
L1210
  IC50: 80 nM

## CN(C)CCCNc1ncnc2c1C(=O)C(N1CCCCC1)=CC2=O
L1210
  IC50: 0.406 µg/mL and 1.17 µM

## COC(=O)C(CC(C)C)NC(=O)C(CC(C)C)Nc1ncnc2c1C(=O)C(OC)=CC2=O (configuration not stated)
L1210
  IC50: 0.581 µg/mL and 1.3 µM

## COC1=CC(=O)c2ncnc(NCCCN(C)CCCNc3ncnc4c3C(=O)C(OC)=CC4=O)c2C1=O
L1210
  IC50: 1250 nM

## N[C@@H](Cc1ccc(N(CCCl)CCCl)cc1)C(=O)O [MELPHALAN]
P388 [1]
  Change in body weight: 0 g mouse-1
P388 [2]
  ILS at 1 mg/kg: 15%
P388 [3]
  Mortality: 34 days
P388 [4]
  Survivors: 0
P388 [5]
  ILS at 5 mg/kg: 14%
P388 [6]
  Total dose: 5 mg/kg
P388 [7]
  Survivors: 0
P388 [8]
  Change in body weight: 0.1 g mouse-1
P388 [9]
  Survivors: 0
P388 [10]
  Total dose: 5 mg/kg
P388 [11]
  Total dose: 5 mg/kg
P388 [12]
  Mortality: 31 days
P388 [13]
  Median day of death: 16
P388 [14]
  Median day of death: 24
P388 [15]
  Mortality: 34 days
P388 [16]
  Change in body weight: 0.4 g mouse-1
P388 [17]
  Mortality: 19 days
P388 [18]
  ILS at 5 mg/kg: 118%
P388 [19]
  Median day of death: 15
P388 [20]
  Survivors: 0
P388 [21]
  ILS at 5 mg/kg: 121%
P388 [22]
  Total dose: 5 mg/kg
P388 [23]
  Change in body weight: 0.6 g mouse-1

## CN(CCCNc1ncnc2c1C(=O)C(N1CC1)=C(N1CC1)C2=O)CCCNc1ncnc2c1C(=O)C(N1CC1)=C(N1CC1)C2=O
L1210
  IC50: 4.8 nM

## CCN(CC)CCCC(C)Nc1ncnc2c1C(=O)C(OC)=CC2=O (configuration not stated)
L1210
  IC50: 0.435 µg/mL and 1.26 µM

## COC1=CC(=O)c2ncnc(OCCOCCOCCO)c2C1=O
L1210
  IC50: > 10 µg/mL and > 29.6 µM

## CCN(CC)CCNc1ncnc2c1C(=O)C(OC)=CC2=O
L1210
  IC50: 0.281 µg/mL and 898 nM

## COC1=CC(=O)c2ncnc(NCCCN(C)C)c2C1=O
L1210
  IC50: 0.501 µg/mL and 1.73 µM

## COc1cccc2c1C(=O)c1c(O)c3c(c(O)c1C2=O)C[C@@](O)(C(C)=O)C[C@@H]3O[C@H]1C[C@H](N)[C@H](O)[C@H](C)O1 [DAUNORUBICIN]
P388 [24]
  Change in body weight: 1.4 g mouse-1
P388 [25]
  Median day of death: 19.5
P388 [26]
  Survivors: 0
P388 [27]
  Total dose: 4 mg/kg
P388 [28]
  Total dose: 4 mg/kg
P388 [29]
  ILS at 1 mg/kg: 79%
P388 [30]
  Mortality: 20 days
P388 [31]
  Change in body weight: 0.3 g mouse-1
P388 [32]
  ILS at 1 mg/kg: 63%
P388 [33]
  Median day of death: 18
P388 [34]
  Survivors: 0
P388 [35]
  Mortality: 27 days

## COC1=CC(=O)c2ncnc(NCCN(C)C)c2C1=O
L1210
  IC50: 0.316 µg/mL and 1.14 µM

## O=c1[nH]cc(F)c(=O)[nH]1 [FLUOROURACIL]
Mus musculus [36]
  Total dose: 140 mg/kg
Mus musculus [37]
  Toxicity: 0
Mus musculus [38]
  T/C: 14%
Mus musculus [39]
  Tumor burden: 60 mg
Mus musculus [40]
  Optimal dose: 70 mg/kg

## COC(=O)C(Nc1ncnc2c1C(=O)C(OC)=CC2=O)C(C)C (configuration not stated)
L1210
  IC50: 0.825 µg/mL and 2.59 µM
